Assay [1] concerns the target T1, Pancreatic alpha-amylase (Sus scrofa) (UniProt P00690).
T1 sequence (whole entry): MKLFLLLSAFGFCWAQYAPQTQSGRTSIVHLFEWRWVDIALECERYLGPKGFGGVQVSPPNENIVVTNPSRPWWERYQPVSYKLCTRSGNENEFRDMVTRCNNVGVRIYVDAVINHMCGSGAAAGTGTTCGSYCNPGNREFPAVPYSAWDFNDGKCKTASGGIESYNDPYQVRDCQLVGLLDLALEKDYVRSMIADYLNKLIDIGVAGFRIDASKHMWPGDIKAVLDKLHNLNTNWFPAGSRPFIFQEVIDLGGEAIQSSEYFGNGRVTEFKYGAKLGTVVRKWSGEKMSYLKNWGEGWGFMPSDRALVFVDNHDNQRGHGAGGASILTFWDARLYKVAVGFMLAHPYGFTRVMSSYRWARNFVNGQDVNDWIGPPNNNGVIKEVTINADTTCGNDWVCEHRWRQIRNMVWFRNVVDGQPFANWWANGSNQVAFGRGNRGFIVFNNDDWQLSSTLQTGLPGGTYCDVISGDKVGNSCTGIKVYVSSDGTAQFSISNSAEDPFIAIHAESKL
As to the kind of experiment: Inhibition pig alpha-amylase at 50 to 300 ug/ml pretreated for 30 mins followed by addition of 1% starch for 10 mins by spectrometer. Put shortly:
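PBS containing 1% starch was then added for 10 min at 37°C. The reaction was stopped with DNSA in a boiling bath for 10 min, and OD was read at 540 nm against a 0.2% maltose reference. Acarbose was the positive control. Runs were in triplicate with SD, giving % inhibition relative to an uninhibited control.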

Assay [2] addresses T1, Pancreatic alpha-amylase (Sus scrofa). As to the kind of experiment: Inhibition pig alpha-amylase at 300 ug/ml pretreated for 30 mins followed by addition of 1% starch for 10 mins by spectrometer. Put shortly: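 Porcine pancreatic α-amylase (1.28 mg in 25 ml PBS) was preincubated with compounds in methanol (50, 150 or 300 µg/ml) at 37°C for 30 min. PBS containing 1% starch was then added for 10 min at 37°C. The reaction was stopped with DNSA in a boiling bath for 10 min, and OD was read at 540 nm against a 0.2% maltose reference. Acarbose was the positive control. Runs were in triplicate with SD, giving % inhibition relative to an uninhibited control.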

Assay [3] has the same target. The settings on record: 100 mg/ml.

In the case of `CCOC(=O)C1=C(C)NC(=S)NC1c1ccc(OC)cc1` (configuration not stated), the inhibition (as a rule, the drop in the measured response relative to a control, in per cent) in assay [1] came out at 66.5%.
Take `CCOC(=O)C1=C(C)NC(=S)NC1c1ccccc1` (configuration not stated): the inhibition in assay [2] was determined as 97.2%.
With `CCOC(=O)C1=C(C)NC(=S)N[C@H]1c1cccc(O)c1`, the inhibition in assay [1] was found to be 0%.
As to `CCOC(=O)C1=C(C)NC(=O)NC1c1ccc2c(c1)OCO2` (configuration not stated), the inhibition in assay [1] is 0%.
As to `C[C@H]1O[C@H](O[C@H]2[C@H](O)[C@@H](O)[C@@H](O[C@H]3[C@H](O)[C@@H](O)C(O)O[C@@H]3CO)O[C@@H]2CO)[C@H](O)[C@@H](O)[C@@H]1N[C@H]1C=C(CO)[C@@H](O)[C@H](O)[C@H]1O` (some centres not stated), the inhibition in assay [3] worked out at 100%.
Take `CCOC(=O)C1=C(C)NC(=O)NC1c1cccc([N+](=O)[O-])c1` (configuration not stated): the inhibition in assay [1] was 26.5%.
As to `CCOC(=O)C1=C(C)NC(=O)NC1c1ccccc1F` (configuration not stated), the inhibition in assay [1] was 0%.
Same read-out and setting: with `CCOC(=O)C1=C(C)NC(=O)NC1c1ccc([N+](=O)[O-])cc1` (configuration not stated) the figure was 0%.
With `CCOC(=O)C1=C(C)NC(=O)NC1c1ccccc1` (configuration not stated), in assay [1], the inhibition is 0%.
Same read-out and setting: the value for `CCOC(=O)C1=C(C)NC(=O)NC1c1ccc(OC)cc1` (configuration not stated) was 0%; that for `CCOC(=O)C1=C(C)NC(=S)NC1c1cccc(OC)c1` (configuration not stated) was 0%; that for `CCOC(=O)C1=C(C)NC(=O)NC1c1ccc(F)cc1` (configuration not stated) was 63.8%.

Values taken from ChEMBL document CHEMBL3286173, “Graphite catalyzed solvent free synthesis of dihydropyrimidin-2(1H)-ones/thiones and their antidiabetic activity” (Bioorg Med Chem Lett, 2014).
